The results in this text go back to ChEMBL document CHEMBL1949567, “Novel synthesis and biological evaluation of enigmols as therapeutic agents for treating prostate cancer” (ACS Med Chem Lett, 2011).

Structures are written as SMILES. The source made the active and inactive calls. No cut-off for these calls is given here.

Data set [1] has as its system PC-3. In words: Cytotoxicity against human PC3 cells after 24 hrs by WST-1 assay. It counts as functional, cell-based. As to conditions: PC-3, 24 h. A digest of the protocol: (§1)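 PC-3 (androgen-independent) and LNCaP (androgen-sensitive) prostate cancer cells treated for 24 h. Cytotoxicity read by WST-1 assay. IC50 calculated from the resulting data.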
In data set [2] the test system is Mus musculus. In words: Toxicity in androgen insensitive human PC3 cells xenografted nude mouse model assessed as body weight change administered at 10 mg/kg, po once daily administered from day 16 after implantation. The settings on record: in vivo. Further details: dose 10 mg/kg, route oral. It counts as organism-based, PC-3. Summed up:
(§2)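 Nude mice bearing established PC-3 tumors (n = 10) given 10 mg/kg daily by oral gavage from day 16 after implantation, with vehicle controls. Tumor growth and body weight measured over time. Growth rates compared by mixed model for repeated measurements, weights by ANOVA.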

The test system of data set [3] is LNCaP. The data set can be described thus: Cytotoxicity against human LNCAP cells after 24 hrs by WST-1 assay. It counts as functional, cell-based. A digest of the protocol:
as §1
In general terms: Formazan colour is commonly taken as a measure of viable cells.

Data set [4] deals with PC-3. The data set can be described thus: Anticancer activity against androgen insensitive human PC3 cells xenografted nude mouse model assessed as decrease in tumor growth rate administered at 10 mg/kg, po once daily administered from day 16 after implantation. It counts as functional, organism-based. Further details: dose 10 mg/kg. A digest of the protocol: as §2
For orientation: Xenograft models place foreign cells or tissue in a host animal.

A short description of data set [5]: Tmax in CD-1/Swiss Webster mouse at 10 mg/kg, po by LC/MS/MS analysis. It counts as ADME, organism-based. Further details: dose 10 mg/kg, route oral. As to conditions: in vivo. A digest of the protocol: (§3)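 Outbred male Swiss Webster or CD-1 mice, n = 3 per time point, single oral dose of 10 or 30 mg/kg in 10% ethanol/90% olive oil given at 5 mL/kg. Blood drawn from submandibular vein or retro-orbital plexus at set time points. PK parameters calculated from mean plasma concentrations (nM).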

Data set [6] concerns Mus musculus. In words: Toxicity in androgen insensitive human PC3 cells xenografted nude mouse model assessed as body weight change administered at 10 mg/kg, po once daily administered from day 22 to day 34 after implantation. It counts as organism-based, PC-3. Further details: dose 10 mg/kg, route oral. The settings on record: in vivo. Summed up: (§4)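 Nude mice bearing PC-3 xenografts (n = 15). Daily oral gavage at 10 mg/kg from Day 22 to Day 34 after implantation. Docetaxel 15 mg/kg or vehicle given i.p. on Days 22 and 29, alone or combined with gavage. Tumor growth and body weight followed. Growth analysed by mixed model for repeated measurements, weights by ANOVA.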

Data set [7] in a line: Cmax in CD-1/Swiss Webster mouse at 10 mg/kg, po by LC/MS/MS analysis. The settings on record: in vivo. It counts as ADME, organism-based. Further details: dose 10 mg/kg, route oral. A digest of the protocol:
as §3

Data set [8] has as its system PC-3. The data set can be described thus: Anticancer activity against androgen insensitive human PC3 cells xenografted nude mouse model assessed as decrease in tumor growth rate administered at 10 mg/kg, po once daily administered from day 22 to day 34 after implantation coadministered with docetaxel relative to control. It counts as functional, organism-based. Further details: dose 10 mg/kg. A digest of the protocol: as §4

Data set [9] concerns Mus musculus. In words: (§5) Apparent volume of distribution during terminal phase in CD-1/Swiss Webster mouse at 30 mg/kg, po by LC/MS/MS analysis. As to conditions: in vivo. Further details: dose 30 mg/kg, route oral. It counts as ADME, organism-based. Summed up:
as §3

Data set [10] can be described thus: AUC (0 to t) in CD-1/Swiss Webster mouse at 10 mg/kg, po by LC/MS/MS analysis. It counts as ADME, organism-based. Further details: dose 10 mg/kg, route oral. The settings on record: plasma. A digest of the protocol:
as §3

The nature of data set [11]: Apparent oral clearance in CD-1/Swiss Webster mouse at 10 mg/kg, po by LC/MS/MS analysis. It counts as ADME, organism-based. On the set-up: dose 10 mg/kg, route oral. As to conditions: in vivo. A digest of the protocol:
as §3

Data set [12] can be described thus: Apparent volume of distribution during terminal phase in CD-1/Swiss Webster mouse at 10 mg/kg, po by LC/MS/MS analysis. Further details: dose 10 mg/kg, route oral. The settings on record: in vivo, read-out: Vz/F. It counts as ADME, organism-based. Summed up:
as §3

In data set [13] the test system is Mus musculus. In words: Toxicity in androgen sensitive human LNCAP cells xenografted nude mouse model assessed as body weight change at 10 mg/kg, po once daily after day 14 of implantation. It counts as organism-based. On the set-up: dose 10 mg/kg, route oral. The settings on record: in vivo. A digest of the protocol: (§6)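 Nude mice bearing palpable subcutaneous LNCaP tumors (n = 10–12 per group). Castration or sham surgery on Day 13 after implantation. Daily oral gavage of 10 mg/kg or vehicle from Day 14. Tumor growth followed over time and body weights monitored. Controls sacrificed Day 36 for tumor burden; some groups continued longer. Growth analysed by mixed model for repeated measurements, weights by ANOVA.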

Data set [14] deals with PC-3. In words: Anticancer activity against androgen insensitive human PC3 cells xenografted nude mouse model assessed as decrease in tumor growth rate administered at 10 mg/kg, po once daily administered from day 16 after implantation.
Data set [15] can be described thus: AUC (0 to t) in CD-1/Swiss Webster mouse at 30 mg/kg, po by LC/MS/MS analysis. It counts as ADME, organism-based. Further details: dose 30 mg/kg, route oral. The settings on record: plasma. A digest of the protocol:
as §3

Data set [16] relates to LNCaP. The data set can be described thus: Anticancer activity in androgen sensitive human LNCAP cells xenografted castrated mouse model assessed as reduction in tumor growth rate administered at 10 mg/kg, po once daily from day 14 after implantation measured on day 38 relative to control. It counts as functional, organism-based. Further details: dose 10 mg/kg. A digest of the protocol: as §6

Data set [17] can be described thus: Tmax in CD-1/Swiss Webster mouse at 30 mg/kg, po by LC/MS/MS analysis. It counts as ADME, organism-based. Further details: dose 30 mg/kg, route oral. The settings on record: in vivo. A digest of the protocol: as §3
Data set [18] in a line: Apparent oral clearance in CD-1/Swiss Webster mouse at 30 mg/kg, po by LC/MS/MS analysis. It counts as ADME, organism-based. Further details: dose 30 mg/kg, route oral. The settings on record: in vivo. A digest of the protocol: as §3
Data set [19] is described as follows: AUC (0 to infinity) in CD-1/Swiss Webster mouse at 10 mg/kg, po by LC/MS/MS analysis. It counts as ADME, organism-based. On the set-up: time infinity, dose 10 mg/kg, route oral. The settings on record: plasma. Summed up: as §3
Data set [20] can be described thus: Half life in CD-1/Swiss Webster mouse at 10 mg/kg, po by LC/MS/MS analysis. On the set-up: dose 10 mg/kg, route oral. As to conditions: in vivo. It counts as ADME, organism-based. A digest of the protocol:
as §3

A short description of data set [21]: Cmax in CD-1/Swiss Webster mouse at 30 mg/kg, po by LC/MS/MS analysis. The settings on record: in vivo. Further details: dose 30 mg/kg, route oral. It counts as ADME, organism-based. Summed up:
as §3

Data set [22] in a line: Half life in CD-1/Swiss Webster mouse at 30 mg/kg, po by LC/MS/MS analysis. As to conditions: in vivo. Further details: dose 30 mg/kg, route oral. It counts as ADME, organism-based. Summed up: as §3
Data set [23] concerns Mus musculus. The data set can be described thus: Toxicity in androgen sensitive human LNCAP cells xenografted castrated mouse model assessed as body weight change at 10 mg/kg, po once daily after day 14 of implantation. Further details: dose 10 mg/kg, route oral. The settings on record: in vivo. It counts as organism-based. A digest of the protocol: as §6
The test system of data set [24] is LNCaP. The data set can be described thus: Anticancer activity against androgen sensitive human LNCAP cells xenografted nude mouse model assessed as reduction in tumor growth rate administered at 10 mg/kg, po once daily after day 14 of implantation measured on day 36 relative to control. Further details: dose 10 mg/kg. It counts as functional, organism-based. A digest of the protocol:
as §6

Data set [25] in a line: Drug uptake in rat prostate tissue at 100 mg/kg, po. It counts as ADME, organism-based, Prostate gland. Further details: dose 100 mg/kg, route oral. The settings on record: in vivo, read-out: Drug uptake.
A short description of data set [26]: AUC (0 to infinity) in CD-1/Swiss Webster mouse at 30 mg/kg, po by LC/MS/MS analysis. It counts as ADME, organism-based. Further details: time infinity, dose 30 mg/kg, route oral. The settings on record: plasma. A digest of the protocol:
as §3

For data set [27], the system named is PC-3. In words: Anticancer activity against androgen insensitive human PC3 cells xenografted nude mouse model assessed as decrease in tumor growth rate administered at 10 mg/kg, po once daily administered from day 22 to day 34 after implantation relative to control. It counts as functional, organism-based. Further details: dose 10 mg/kg. Summed up: as §4
Data set [28] can be described thus: as §5. It counts as ADME, organism-based. Further details: dose 30 mg/kg, route oral. As to conditions: CD-1/Swiss Webster, in vivo, read-out: Vz/F. Summed up: as §3
Data set [29] has as its system PC-3. In words: Anticancer activity against androgen insensitive human PC3 cells xenografted nude mouse model assessed as decrease in tumor growth rate administered at 15 mg/kg, ip administered once in a week on day 22 to day 29 after implantation relative to control. It counts as functional, organism-based. On the set-up: dose 15 mg/kg. Summed up:
as §4

In general, IC50 refers to the concentration that inhibits the measured activity by half. Read a low IC50 as greater potency in that assay. With `CCCCCCCCCCCCC[C@@H](O)C[C@H](O)[C@H](C)N`, the IC50 came out at 10.2 µM with PC-3 [1] and 9.7 µM in the data set with LNCaP [3]. The Activity with Mus musculus [2] amounted to 0.3%. The result in the data set on PC-3 [4] was Active.

Usually Tmax stands for the time at which the peak concentration occurs. By Cmax is commonly meant the highest concentration seen after dosing. A word on the AUC(0-t): it is the area under the concentration-time curve up to a stated or last time point. Read a high AUC(0-t) as more exposure. By CL/F is commonly meant the apparent clearance, not corrected for the fraction that reaches the circulation. By AUC(0-inf) is commonly meant the area under the concentration-time curve extrapolated to infinity. A higher AUC(0-inf) goes with high exposure. Usually half-life stands for the time in which the quantity being followed falls by half. Turning to `CCCCCCCCCCCCC[C@H](O)C[C@H](O)[C@H](C)N` [ENIGMOL], the half-inhibitory concentration (IC50) is 10.3 µM with PC-3 [1] and 9.7 µM in the data set on LNCaP [3]. Besides, the Tmax in [5] and in data set [17] was 2 h in each case. Moreover, the Activity was 0.3% in the data set with Mus musculus [6], less than 6% in the data set on Mus musculus [13] and less than 6% with Mus musculus [23]. Besides, the Cmax in data set [7] is 137 nM; in [21], 705 nM. For the same molecule, the outcome with PC-3 [8], with PC-3 [14], in the data set with PC-3 [4], in the data set on LNCaP [16], in the data set with LNCaP [24] and in the data set with PC-3 [27] was Active. Also, the Vz/F in the data set with Mus musculus [9] was determined as 107 L/kg. Moreover, the area under the curve AUC(0-t) is 1.88 µM·h in [10] and 5.96 µM·h in data set [15]. Moreover, the values for the CL/F in data set [11] and in data set [18] were 217 mL/min/kg and 233 mL/min/kg, respectively. In addition, the Vd/F in data set [12] stood at 211 L/kg. For the same molecule, the AUC(0-inf) in data set [19] came to 2.54 µM·h; in data set [26], 6.96 µM·h. The half-life in [20] was 11 h; in [22], 5 h. In addition, in data set [25], the concentration is 10000 nM.

On to `CCCCCCCCCCCCC[C@@H](O)C[C@@H](O)[C@H](C)N`, for which the concentration for half-maximal inhibition (IC50) with PC-3 [1] was 49.3 µM; in the data set on LNCaP [3], 50 µM.

For `CCCCCCCCCCCCC[C@H](O)C[C@@H](O)[C@H](C)N`, the IC50 with PC-3 [1] worked out at 9.7 µM; in the data set with LNCaP [3], 5 µM. For the same molecule, in the data set with Mus musculus [2], the Activity is 0.3%. For the same molecule, the result in the data set with PC-3 [4] was Active.

`CCCCCCCCCCCCC[C@H](O)C[C@H](O)[C@H](C)NC`: the IC50 with PC-3 [1] came out at 10.5 µM; in the data set on LNCaP [3], 25 µM. For the same molecule, the values for the Tmax in data set [5] and in [17] were 4 h and 2 h, respectively. For the same molecule, the Cmax in data set [7] came to 232 nM; in data set [21], 1120 nM. In addition, the Vd/F in [28] worked out at 90 L/kg; in data set [12] it was 117 L/kg. In addition, the AUC(0-t) in data set [10] is 3.86 µM·h; in [15] it was 13.6 µM·h. Also, the CL/F in data set [11] and in data set [18] was 83.3 mL/min/kg each time. Besides, the results for the AUC(0-inf) in data set [19] and in data set [26] were 5.99 µM·h and 17.9 µM·h, respectively. The results for the half-life in data set [20] and in [22] were 15 h and 12 h, respectively.

With `CC(=O)O[C@@]12CO[C@@H]1C[C@H](O)[C@@]1(C)C(=O)[C@H](O)C3=C(C)[C@@H](OC(=O)[C@H](O)[C@@H](NC(=O)OC(C)(C)C)c4ccccc4)C[C@@](O)([C@@H](OC(=O)c4ccccc4)[C@H]21)C3(C)C`, the result with PC-3 [29] was Active.
